Data from article PMC1301599 (Nucleic Acids Research, 2005).

Key:
Format in all cases: cell-based
[1] = test system: HIV-1 Tat-dependent trans-activation (TAR RNA; HIV-1 LTR firefly luciferase) in HeLa Tet-Off/Tat/luc-f/luc-R cells; experiment: Inhibition of Tat-dependent trans-activation in HeLa cell reporter assay; conditions: for reduction of firefly luciferase activity, 6 h delivery with chloroquine: 6 h incubation in presence of 100 µM chloroquine, then 18 h growth, 0.312-2.5 µM
Procedure, shortened: (§1)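 HeLa Tet-Off/Tat/luc-f/luc-R cells (HIV-1 LTR-firefly, CMV-Renilla), 10 × 10^3/well, grown 24 h at 37°C. They were exposed 6 h in Opti-MEM with 100 µM chloroquine, with or without test compound diluted from 2.5 µM in that medium. Cells were PBS-washed, then grown 18 h in DMEM/10% FBS. Lysate firefly and Renilla luminescence was read sequentially, normalised to parallel-plate viability absorbance, and expressed as % of cells without test compound. Two replicates, three experiments.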

[2] = test system: constitutive CMV promoter-directed Renilla luciferase in HeLa Tet-Off/Tat/luc-f/luc-R cells; experiment: Control Renilla luciferase expression in HeLa cell reporter assay; conditions: chloroquine alone treatment; data not shown
Procedure, shortened: as §1

[3] = test system: HeLa Tet-Off/Tat/luc-f/luc-R cells; experiment: Toxicity assay; conditions: 100 µM chloroquine; data not shown
Procedure, shortened: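 This ran on a duplicate plate of HeLa Tet-Off/Tat/luc-f/luc-R cells (10 × 10^3/well, 24 h at 37°C). The plate got 6 h with 100 µM chloroquine in Opti-MEM, then a PBS wash and 18 h in DMEM/10% FBS. Live cells were quantified colorimetrically with the CellTiter 96 AQueous One reagent, absorbance at 490 nm. Two replicates in each of three experiments.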

| Compound | reduction of firefly luciferase activity, 6 h delivery with chloroquine [1] | level of firefly luciferase activity, chloroquine alone ([1]; 100 µM chloroquine, no CPP–PNA) | level of Renilla luciferase, chloroquine alone [2] | HeLa cell viability, chloroquine alone [3] |
| --- | --- | --- | --- | --- |
| ATCGCTCGCACCATGC (disulfide) [scrambled conjugate 13] | no inhibitory activity |  |  |  |
| CTCCGCAGCTCAGATC (disulfide) [mismatched conjugate 13] | no inhibitory activity |  |  |  |
| CCN(CC)CCCC(C)Nc1ccnc2cc(Cl)ccc12 (centres unmarked) [chloroquine] |  | not significantly affected | reduction | No effect |
